These entries were drawn from the full list.
PGC1a Ac signal – raises PGC1a acetylation signal in U2OS cells; hit rate 0.21% among 350,000; activation, % at 15.6 µM; U2OS PGC1a acetylation AlphaScreen, overnight;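 active = every replicate reaching activation of at least 50%, whatever the mean replicate activation; inconclusive = replicates that disagree or another doubt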;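 note: hits raise the AlphaScreen acetylation signal above neutral controls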
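System – flag-PGC1a/GCN5 U2OS cells · Quantity – 7000 U2OS cells per well · Signal – AlphaScreen proximity luminescence, anti-acetyl-lysine antibody · Schedule – overnight compound treatment, 37 °C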
Hep G6PC suppr – PGC-1a acetylation activator altering hepatocyte G6PC expression. shares compounds with PGC1a Ac signal. AID 743463. G6PC suppression (normalized activity, % of positive control; higher = more suppression), % at 26 µM. primary mouse hepatocytes, G6PC mRNA qPCR, forskolin. 240 tested, under 10 active;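 active = dose curves showing G6PC suppression whose half-maximal dose is at most twice the top valid dose; inconclusive = flat curves with moderate negative activity, or unreliable fits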;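 note: G6PC expression relative to GAPDH housekeeping gene as delta delta Ct; 0% = median of neutral control wells and 100% = median of positive control wells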
PCK1 hep suppr – PGC-1a acetylation activators affecting PCK1 expression in hepatocytes; shares compounds with PGC1a Ac signal; primary mouse hepatocytes, PCK1 mRNA qPCR, forskolin-stimulated; PCK1 expression decrease, unspecified at 26 µM; 230 tested, under 10 active; AID 743465;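 active = compounds lowering PCK1 expression whose fitted half-maximal concentration is at most twice the top tested dose; inconclusive = flat fit with moderate opposite-direction effect, or poor fit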;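 note: values are delta delta Ct of PCK1 relative to GAPDH; higher delta delta Ct means lower PCK1 expression so positive values indicate hits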
Hep PGC-1a down – hepatocyte PGC-1a expression change via PGC-1a acetylation activation | 240 tested, under 10 active | max activity (PGC-1a expression decrease), % | primary mouse hepatocytes, PGC-1a mRNA qPCR, forskolin; top dose 26 µM | shares compounds with PGC1a Ac signal;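 active = compound lowering PGC-1a expression with fitted half-maximal concentration at most twice its top tested dose; inconclusive = flat curve with moderate opposite-direction effect, or poor fit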;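 note: 0% = neutral control wells median and 100% = positive control wells median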
The depositor's hits bear a star; i = inactive; ? = inconclusive; · = no result given; [ ] = another dose, or the depositor's remark.

SMILES	PGC1a Ac signal	Hep G6PC suppr	PCK1 hep suppr	Hep PGC-1a down
O=C(C[C@H]1CC[C@H]2[C@@H](COC[C@@H](O)CN2C(=O)c2cc(Cl)cc(Cl)c2)O1)N1CCc2ccccc2C1	?	26	59	91
c1ccc(N2CCN(C3CC4CCC3C4)CC2)cc1 (stereo unspecified)	-53	·	·	·
Cc1ccccc1S(=O)(=O)N[C@H]1CC[C@H](CCn2cc(Cc3ccccc3)nn2)O[C@@H]1CO	-61	·	·	·
COc1ccc(S(=O)(=O)N(C)CC(=O)Nc2cccc(C(C)=O)c2)cc1Cl	?	17	13	?
CCOC(=O)c1oc2ccc(S(=O)(=O)N3CCC(C)CC3)cc2c1C	-43	·	·	·
CC(C)n1c(N2CCN(CC(=O)NCc3cccs3)CC2)nc2ccccc21	·	35	26	68
CC(=O)Nc1nonc1-c1nc2ccccc2n1Cc1ccccc1	61*	-7	11	?
N#Cc1cc2c(=O)n3ccccc3nc2n(Cc2cccnc2)c1=O	-49	·	·	·
COc1ccc(C2(NC(C)=O)CCN(C(=O)CCC(=O)O)CC2)cc1	-49	·	·	·
CN(Cc1ccccc1)C(=O)c1ccc2c(c1)NC(=O)C(N1CCOCC1)S2 (stereo unspecified)	-49	·	·	·
COc1ccc(S(=O)(=O)N(C)C[C@@H]2Oc3ccc(NC(=O)CCN4CCOCC4)cc3C(=O)N([C@H](C)CO)C[C@H]2C)cc1	-50	·	·	·
COC(=O)c1cc2ccsc2n1CC(=O)Nc1cc(Cl)ccc1OC	59*	24	314	119
CN1Cc2c(N3CCOCC3)nc3sc(C(=O)c4ccc(Br)cc4)c(N)c3c2CC1(C)C	83*	235	208	48
Cc1cccc(-n2c(CNC(=O)c3cccc([N+](=O)[O-])c3C)n[nH]c2=S)c1	-46	·	·	·
CCOC(=O)c1c(NC(=O)c2ccoc2C)sc2c1CCC2	-57	·	·	·
CC(=O)Nc1ccc(Oc2sc(C(=O)c3ccccc3)c(N)c2C#N)cc1	-22	·	·	·
COc1ccc(S(=O)(=O)Nc2ccc3c(c2)C(=O)N([C@H](C)CO)C[C@H](C)[C@H](CN(C)S(=O)(=O)c2cn(C)cn2)OCCCC[C@@H](C)O3)cc1	-55	·	·	·
O=C(Nc1ccc(Cl)c(Cl)c1)N[C@@H]1CC[C@H](CCn2cc(C3CC3)nn2)O[C@H]1CO	-43	·	·	·
Cc1ccc(C(=O)N2CCN(c3ccc(NC(=O)c4ccc(Br)o4)cc3)CC2)cc1	?	-37	-21	63
Cc1cccc(S(=O)(=O)N(C)C[C@@H]2OCc3cn(nn3)CCCC(=O)N([C@@H](C)CO)C[C@H]2C)c1	-59	·	·	·
CCOc1ccc(Nc2oc(-c3ccc(Cl)cc3)nc2C#N)cc1	62*	-53[8 µM]	54	20
Cc1cc2oc(=O)cc(CN3CCC(C)CC3)c2cc1C	-42	·	·	·
O=C(c1ccccc1Nc1ccc(SC(F)F)cc1)N1CCCCCC1	53*	-38	11	84
Cc1noc(C)c1NC(=O)N(C)C[C@@H]1OCCCC[C@@H](C)Oc2ccc(N(C)C)cc2C(=O)N([C@@H](C)CO)C[C@H]1C	-59	·	·	·
CCN(CC)CC#CCOC(c1ccccc1)c1ccccc1	-44	·	·	·
SMILES	PGC1a Ac signal	Hep G6PC suppr	PCK1 hep suppr	Hep PGC-1a down
Cc1cc(NS(=O)(=O)c2ccc(NC(=O)COc3c(C)cc(Br)cc3C)cc2)no1	-85	·	·	·
CCOc1ccc(S(=O)(=O)N(C)c2ccc(OCC(=O)N3c4ccc(C)cc4C4CN(C)CCC43)cc2)cc1 (stereo unspecified)	-75	·	·	·
N#Cc1cccc(-c2ccc([C@@H]3[C@@H]4CN(S(=O)(=O)c5ccc(-c6ccccc6)cc5)C[C@H]3N4)cc2)c1	-93	·	·	·
O=C(C(Cc1ccccc1)n1cccc1)N1CCN(c2ccccc2)CC1 (stereo unspecified)	?	-81	-4.9	29
Cc1oc2c(c1C(=O)c1ccccc1)C(=O)C(=O)c1ccccc1-2	-66	·	·	·
O=C(COC(=O)Cc1ccc(S(=O)(=O)N2CCOCC2)s1)NCCc1ccccc1	-41	·	·	·
O=c1[nH]c(=O)c2[nH]c(=S)[nH]c2[nH]1	-60	·	·	·
COc1cccc2c1C(CO)N1C(C#N)C3CC(C(=O)O)C(C1C2)N3C (stereo unspecified)	-66	·	·	·
Cc1nn2c(NCCCN3CCOCC3)c3c(nc2c1-c1ccccc1)CCC3	67*	i	426	53
COc1cc(CN2CCN(Cc3ccccc3C(F)(F)F)CC2)cc(OC)c1OC	-63	·	·	·
CCN(CC)c1ccc(S(=O)(=O)N2CCOCC2)cc1NC(=O)Cn1nc(C)c([N+](=O)[O-])c1C	-48	·	·	·
CCOC(=O)CNS(=O)(=O)c1cc(-c2nnc(Nc3ccc4c(c3)OCO4)c3ccccc23)ccc1C	168*	85	120	92
Cc1ccc(O)c(/C=N/NC(=O)CN2CCCC2)c1	-84	·	·	·
C[C@@H]1CN([C@@H](C)CO)C(=O)c2c(c3ccccc3n2C)-c2ccccc2CO[C@@H]1CN(C)C(=O)c1ccc(F)cc1	117*	35	151	207
CCOC(=O)Cn1cnc2scc(-c3ccccc3)c2c1=O	-43	·	·	·
Cc1cc(Cl)ccc1OCC(=O)Nc1cccc(S(=O)(=O)NC2=NCCCCC2)c1	-41	·	·	·
COc1cc(/C=C2\CC(C(C)(C)C)C/C(=C\c3cc(OC)c(OC)c(OC)c3)C2=O)cc(OC)c1OC (stereo unspecified)	-53	·	·	·
CN(CC(=O)NCC1CCCO1)S(=O)(=O)c1cc(Cl)ccc1Cl (stereo unspecified)	-48	·	·	·
COc1cccc(NC(=O)N2CCN(c3cccc(C)c3)C(C)C2)c1 (stereo unspecified)	-45	·	·	·
CC(C)NC(=O)NCC[C@H]1CC[C@H](NC(=O)c2ccc(F)cc2)[C@H](CO)O1	-55	·	·	·
CCc1nc(SCC(=O)N2c3ccccc3Sc3ccccc32)c2ccccc2n1	-43	·	·	·
COc1cc(/C=N/NC(=O)c2ccncc2)ccc1OC(C)=O	-49	·	·	·
COc1ccc(-n2c(C)c([N+](=O)[O-])c3ccc(O)c(CN(C)C)c32)cc1	-37	·	·	·
CCOC(=O)C1(Cc2cccc(Cl)c2)CCCN(C(=O)c2cccnc2)C1 (stereo unspecified)	-97	·	·	·
C[C@@H]1CN([C@@H](C)CO)S(=O)(=O)c2ccc(C#CC3CCCCC3)cc2O[C@H]1CN(C)Cc1cccnc1	-60	·	·	·
SMILES	PGC1a Ac signal	Hep G6PC suppr	PCK1 hep suppr	Hep PGC-1a down
C[C@H]1CN([C@@H](C)CO)C(=O)Cc2cc(NC(=O)Nc3ccccc3)ccc2O[C@@H]1CN(C)Cc1ccccc1	-50	·	·	·
CN1CCN(C(=O)c2sc(=S)n(-c3ccccc3)c2N)CC1	-63	·	·	·
CCn1c(SCC(=O)Nc2ccc(NC(=O)c3ccco3)cc2)nnc1-c1cccs1	124*	7	-8.6	52
Nc1c(C(=O)Nc2ccccc2)c2nc3ccccc3nc2n1CCCN1CCOCC1	57*	197	106	-12
O=C(c1ccccc1)C1OC1C(=O)c1ccccc1 (stereo unspecified)	77*	·	·	·
COc1ccc(S(=O)(=O)Nc2ccc3c(c2)C(=O)N([C@@H](C)CO)C[C@@H](C)[C@H](CN(C)S(=O)(=O)c2ccc(Cl)cc2)OCCCC[C@H](C)O3)cc1	-49	161	73	67
CCOc1cc(/C=N/N=C(N)N)ccc1OCc1ccc(Cl)cc1	-56	·	·	·
O=C(CNC(=O)c1sc2ccccc2c1Cl)NCc1ccccc1	-52	·	·	·
O=C(CN1CCOCC1)N[C@H]1CC[C@H](CCNC(=O)Nc2cc(F)ccc2F)O[C@H]1CO	-53	·	·	·
CCc1nc(N)nc(N)c1-c1ccc(Cl)cc1	-48	·	·	·

From PubChem
